Measurements pooled from the literature.
Target: Cannabinoid receptor 2 (CNR2, Homo sapiens, UniProt P34972)

| Structure (SMILES) | test | setting | endpoint | result |
| --- | --- | --- | --- | --- |
| COCc1c(-c2cc3cc(C)cc(OC)c3s2)c2c(N)ncnn2c1CN1CCNC(=O)C1 | ligand displacement, radioligand | 10 µM | inhibition | 2% |
| CCOC(=O)C(CC)(CCCSCCOCCOCCNc1ccc([N+](=O)[O-])c2nonc12)NC(=O)c1ccc(C2CC2)c(Cc2ccc(F)cc2)n1 (racemic) | cAMP, agonist |  | Emax | 100% |
| CN(CCN1CCC(OC(=O)Nc2ccccc2-c2ccccc2)CC1)C(=O)c1ccc(CN2CCC(C(N)=O)CC2)cc1 | ligand displacement, radioligand | 1 µM | inhibition | -2% |
| COc1ccc(S(=O)(=O)N2CCCCC2)cc1C | ligand displacement, radioligand | 10 µM | inhibition | < 30% |
| COc1cccc2c(C(=O)c3cccc4ccccc34)cn(CCN3CCOCC3)c12 | ligand displacement, radioligand | 1 µM, cell membranes | inhibition | 100% |
| CCOC(=O)C(CC)(CCCSCCOCCOCCOCCOCCNC(=O)OC(C)(C)C)NC(=O)c1ccc(C2CC2)c(Cc2ccc(F)cc2)n1 (centres unmarked) | cAMP, agonist |  | Emax | 91% |
| O=C(Nc1cccnn1)N1CCN([C@@H]2CCOc3cc(C(F)(F)F)ccc32)CC1 | ligand displacement | 20 µM | inhibition | 23% |
| Clc1ccc2c(C3CCN(CCc4c[nH]c5ccccc45)CC3)c[nH]c2c1 | ligand displacement, radioligand | 10 µM | inhibition | 11% |
